From ChEMBL document CHEMBL1811804, “Benzyl derivatives with in vitro binding affinity for human opioid and cannabinoid receptors from the fungus Eurotium repens” (J Nat Prod, 2011)

Columns and labels:
Format in all cases: cell-based
[1] = biological target: T1, Delta-type opioid receptor (Homo sapiens, UniProt P41143); assay: Binding affinity at human delta opioid receptor expressed in CHO-K1 cells at 10 uM
Procedure, shortened: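 Opioid membrane binding with test compound at 10 μM final; radioligand and membrane amounts set from saturation experiments. Incubation 25 °C, 60 min, then rapid filtration through BSA-presoaked filters, buffer wash and scintillation counting.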

[2] = biological target: Kappa-type opioid receptor (Homo sapiens, UniProt P41145); assay: Displacement of [3H]nor-Binaltorphimine from human kappa opioid receptor expressed in CHO-K1 cells after 60 mins by scintillation counting
Procedure, shortened: (§1)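 Opioid receptor membranes incubated with radioligand (amounts set from saturation experiments) at 25 °C for 60 min, test compound at 300 μM to 1.7 nM in dose-response. Rapid filtration through BSA-presoaked filters, scintillation counting; nonspecific binding (10 μM DPDPE, nor-binaltorphimine or DAMGO) subtracted. IC50 = concentration for 50% inhibition of 3H-ligand binding.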

Cannabinoid receptor 2 [3] = biological target: T2, Cannabinoid receptor 2 (Homo sapiens, UniProt P34972); assay: Binding affinity at human CB2 receptor expressed in CHO-K1 cells at 10 uM
Procedure, shortened: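 CHO-K1 cells stably transfected with full-length human CB1 or CB2 cDNA, cultured in DMEM/F-12 with 10% FBS and G418 or hygromycin B. Membranes (10 μg) incubated with test compound at 10 μM final and 0.6 nM [3H]CP-55,940 in 50 mM Tris pH 7.4, 154 mM NaCl, 20 mM Di-Na-EDTA, 0.02% BSA, 37 °C, 90 min. Filtration, scintillation counting; nonspecific binding (1 μM CP-55,940) subtracted; % displacement.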

Cannabinoid receptor 1 [4] = biological target: T3, Cannabinoid receptor 1 (Homo sapiens, UniProt P21554); assay: Binding affinity at human CB1 receptor expressed in CHO-K1 cells at 10 uM
Cannabinoid receptor 1 [5] = biological target: T3, Cannabinoid receptor 1; assay: Displacement of [3H]CP-55,940 from human CB1 receptor expressed in CHO-K1 cells after 90 mins by scintillation counting
Procedure, shortened: (§2)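 Membranes from CHO-K1 cells stably expressing human CB1 or CB2, 10 μg per well, with 0.6 nM [3H]CP-55,940 in 50 mM Tris pH 7.4, 154 mM NaCl, 20 mM Di-Na-EDTA, 0.02% BSA; 37 °C for 90 min. Dose-response from 300 μM to 1.7 nM.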

Cannabinoid receptor 2 [6] = biological target: T2, Cannabinoid receptor 2; assay: Displacement of [3H]CP-55,940 from human CB2 receptor expressed in CHO-K1 cells after 90 mins by scintillation counting; procedure, shortened: as §2
Mu-type opioid receptor = Mu-type opioid receptor (Homo sapiens, UniProt P35372); assay: Displacement of [3H]DAMGO from human mu opioid receptor expressed in CHO-K1 cells after 60 mins by scintillation counting; procedure, shortened: as §1
[7] = biological target: T1, Delta-type opioid receptor; assay: Displacement of [3H]DPDPE from human delta opioid receptor expressed in CHO-K1 cells after 60 mins by scintillation counting; procedure, shortened: as §1

T3 sequence (P21554 whole entry): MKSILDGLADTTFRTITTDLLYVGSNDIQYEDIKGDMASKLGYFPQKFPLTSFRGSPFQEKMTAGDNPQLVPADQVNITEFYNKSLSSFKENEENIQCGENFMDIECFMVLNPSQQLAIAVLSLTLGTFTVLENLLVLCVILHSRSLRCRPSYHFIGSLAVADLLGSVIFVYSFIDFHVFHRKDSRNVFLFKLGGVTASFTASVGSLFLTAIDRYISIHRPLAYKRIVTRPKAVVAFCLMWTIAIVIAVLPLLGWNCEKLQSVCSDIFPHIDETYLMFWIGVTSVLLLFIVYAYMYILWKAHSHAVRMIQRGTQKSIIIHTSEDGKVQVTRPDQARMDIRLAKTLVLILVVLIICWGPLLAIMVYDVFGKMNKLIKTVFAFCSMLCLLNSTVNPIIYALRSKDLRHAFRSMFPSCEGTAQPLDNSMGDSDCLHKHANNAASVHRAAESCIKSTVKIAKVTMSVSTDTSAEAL
T2 sequence (P34972 whole entry): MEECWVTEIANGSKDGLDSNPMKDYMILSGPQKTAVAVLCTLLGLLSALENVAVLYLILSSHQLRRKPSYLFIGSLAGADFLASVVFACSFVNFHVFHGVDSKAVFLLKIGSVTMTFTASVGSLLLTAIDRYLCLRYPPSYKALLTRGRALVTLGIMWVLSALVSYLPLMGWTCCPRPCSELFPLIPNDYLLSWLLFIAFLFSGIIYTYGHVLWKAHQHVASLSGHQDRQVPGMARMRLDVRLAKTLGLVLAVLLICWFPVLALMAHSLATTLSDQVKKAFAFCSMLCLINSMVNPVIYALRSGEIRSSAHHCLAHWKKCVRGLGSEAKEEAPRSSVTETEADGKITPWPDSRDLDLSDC
T1 sequence (P41143 whole entry): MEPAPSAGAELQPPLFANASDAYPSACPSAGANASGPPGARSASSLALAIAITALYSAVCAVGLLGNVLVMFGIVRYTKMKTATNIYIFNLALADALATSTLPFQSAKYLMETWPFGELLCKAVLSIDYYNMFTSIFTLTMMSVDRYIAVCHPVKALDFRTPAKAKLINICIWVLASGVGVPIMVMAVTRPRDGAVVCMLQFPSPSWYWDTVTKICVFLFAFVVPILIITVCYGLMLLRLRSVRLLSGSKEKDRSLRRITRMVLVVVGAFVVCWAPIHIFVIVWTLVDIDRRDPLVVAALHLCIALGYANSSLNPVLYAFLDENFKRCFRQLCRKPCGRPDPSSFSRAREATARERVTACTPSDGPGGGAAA
Sequence of Mu-type opioid receptor (P35372 whole entry): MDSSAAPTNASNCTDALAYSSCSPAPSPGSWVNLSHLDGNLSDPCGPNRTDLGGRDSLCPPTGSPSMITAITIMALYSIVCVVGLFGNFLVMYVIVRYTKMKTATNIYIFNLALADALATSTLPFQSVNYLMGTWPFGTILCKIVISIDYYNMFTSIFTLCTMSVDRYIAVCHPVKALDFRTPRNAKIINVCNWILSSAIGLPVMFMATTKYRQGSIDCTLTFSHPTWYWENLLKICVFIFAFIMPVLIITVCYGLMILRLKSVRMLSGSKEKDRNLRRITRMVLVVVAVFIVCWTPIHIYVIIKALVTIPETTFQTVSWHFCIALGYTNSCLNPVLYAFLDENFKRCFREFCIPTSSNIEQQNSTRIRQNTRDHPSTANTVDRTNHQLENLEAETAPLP
Sequence of Kappa-type opioid receptor (P41145 whole entry): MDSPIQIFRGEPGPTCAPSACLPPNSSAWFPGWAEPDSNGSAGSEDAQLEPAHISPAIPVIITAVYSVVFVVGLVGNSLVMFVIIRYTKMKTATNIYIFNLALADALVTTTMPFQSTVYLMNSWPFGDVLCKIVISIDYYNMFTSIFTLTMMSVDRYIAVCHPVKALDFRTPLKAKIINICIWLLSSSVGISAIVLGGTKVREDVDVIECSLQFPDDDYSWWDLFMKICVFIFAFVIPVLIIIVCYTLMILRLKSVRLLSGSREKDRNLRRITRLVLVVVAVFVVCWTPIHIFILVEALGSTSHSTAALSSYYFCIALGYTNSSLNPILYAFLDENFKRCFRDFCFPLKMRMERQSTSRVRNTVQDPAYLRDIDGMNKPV

SMILES | Activity [1] [%] | IC50 [2] [µM] | Activity (Cannabinoid receptor 2 [3]) [%] | Activity (Cannabinoid receptor 1 [4]) [%] | IC50 (Cannabinoid receptor 1 [5]) [µM] | IC50 (Cannabinoid receptor 2 [6]) [µM] | IC50 (Mu-type opioid receptor) [µM] | IC50 [7] [µM]
CCCCC/C=C/c1c(O)cc(CC=C(C)C)c2c1CC(O)O2 (stereo not given) | < 40 | 32.4 | – | – | – | – | – | –
Cc1c(O)cc(O)c2c1COC2=O | < 40 | – | < 40 | < 40 | – | – | – | –
C/C=C/C=C/C=C/c1c(O)cc(CC=C(C)C)c(O)c1C=O [AUROGLAUCIN] | < 40 | – | 43.1 | 62.6 | 15.2 | 19.9 | – | –
CCC/C=C/c1cc2c(C=O)c(O)c(CC=C(C)C)cc2o1 | < 40 | – | < 40 | < 40 | – | – | – | –
C=CC(C)(C)c1[nH]c2c(CC=C(C)C)cc(CC=C(C)C)cc2c1C[C@@H]1NC(=O)[C@H](C)NC1=O | < 40 | – | < 40 | < 40 | – | – | – | –

Further lines, results first:

Activity [1] [%] | IC50 [2] [µM] | Activity (Cannabinoid receptor 2 [3]) [%] | Activity (Cannabinoid receptor 1 [4]) [%] | IC50 (Cannabinoid receptor 1 [5]) [µM] | IC50 (Cannabinoid receptor 2 [6]) [µM] | IC50 (Mu-type opioid receptor) [µM] | IC50 [7] [µM] | SMILES
52.5 | – | < 40 | < 40 | – | – | – | – | CCCCCCCc1c(O)cc(CC=C(C)C)c(O)c1C=O
< 40 | – | < 40 | < 40 | – | – | – | – | CCC/C=C/C=C/c1c(O)cc(CC=C(C)C)c(O)c1C=O
< 40 | – | < 40 | < 40 | – | – | 7.2 | – | CCCCC/C=C/c1c(O)cc(CC=C(C)C)c(O)c1C=O [TETRAHYDROAUROGLAUCIN]
62.2 | – | < 40 | < 40 | – | – | – | 5.4 | CCCCC/C=C/c1c(O)cc(CC=C(C)C)c(O)c1CO
